Data from ChEMBL document CHEMBL3286396, “Discovery and Synthesis of C-Nucleosides as Potential New Anti-HCV Agents” (ACS Med Chem Lett, 2014).

What was measured:
Hepatitis C virus [1] = test: Antiviral activity against Hepatitis C virus genotype 1a infected in human HuH7 cells assessed as inhibition of subgenomic replicon RNA replication after 72 hrs by luciferase reporter assay; type: functional, cell-based, Hepacivirus hominis; details: subtype 1a, Huh-7, 72 h
Hepatitis C virus [2] = test: Antiviral activity against Hepatitis C virus genotype 1b infected in human HuH7 cells assessed as inhibition of subgenomic replicon RNA replication after 72 hrs by luciferase reporter assay; type: functional, cell-based, Hepacivirus hominis; details: Huh-7, 72 h
[3] = Cytotoxicity against human HuH7 cells by MTT assay; type: cell-based, Huh-7
Method in brief: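 Huh-7-derived HCV replicon cell lines were used, with MTT as the vital dye read-out.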

Hepatitis C virus [4] = test: Antiviral activity against Hepatitis C virus genotype 2a infected in human HuH7 cells assessed as inhibition of subgenomic replicon RNA replication after 72 hrs by luciferase reporter assay; type: functional, cell-based, Hepacivirus hominis; details: Huh-7, 72 h
Hepatitis C virus [5] = test: Antiviral activity against Hepatitis C virus genotype 2b infected in human HuH7 cells assessed as inhibition of subgenomic replicon RNA replication after 72 hrs by luciferase reporter assay; type: functional, cell-based, Hepacivirus hominis; details: Huh-7, 72 h
Hepatitis C virus [6] = test: Antiviral activity against Hepatitis C virus genotype 3a infected in human HuH7 cells assessed as inhibition of subgenomic replicon RNA replication after 72 hrs by luciferase reporter assay; type: functional, cell-based, Hepacivirus hominis; details: Huh-7, 72 h
Hepatitis C virus [7] = test: Antiviral activity against Hepatitis C virus genotype 4a infected in human HuH7 cells assessed as inhibition of subgenomic replicon RNA replication after 72 hrs by luciferase reporter assay; type: functional, cell-based, Hepacivirus hominis; details: Huh-7, 72 h
Hepatitis C virus [8] = test: Antiviral activity against Hepatitis C virus genotype 5a infected in human HuH7 cells assessed as inhibition of subgenomic replicon RNA replication after 72 hrs by luciferase reporter assay; type: functional, cell-based, Hepacivirus hominis; details: Huh-7, 72 h
Hepatitis C virus [9] = test: Antiviral activity against Hepatitis C virus genotype 6a infected in human HuH7 cells assessed as inhibition of subgenomic replicon RNA replication after 72 hrs by luciferase reporter assay; type: functional, cell-based, Hepacivirus hominis; details: Huh-7, 72 h
[10] = Drug anabolism in dog hepatocytes assessed as compound level at 10 uM after 24 hrs measured per million cells by mass spectrometer analysis; type: ADME, cell-based, Canis lupus familiaris, Hepatocyte
[11] = Inhibition of N-terminal His6-tagged Hepatitis C virus genotype 1b isolate Con1 NS5B RNA-dependent RNA polymerase activity by plate reader analysis
[12] = Inhibition of C-terminal His6-tagged and C-terminal 21 amino acids truncated Hepatitis C virus genotype 1a H77 NS5B RNA-dependent RNA polymerase activity using polyU or polyC RNA as template by microbeta plate reader analysis; parameters: species or system Hepatitis C virus (isolate H77)
[13] = Inhibition of C-terminal His6-tagged and C-terminal 21 amino acids truncated Hepatitis C virus genotype 2a JFH-1 NS5B RNA-dependent RNA polymerase activity using polyU or polyC RNA as template by microbeta plate reader analysis; parameters: species or system Hepatitis C virus JFH-1
[14] = Inhibition of C-terminal His6-tagged and C-terminal 21 amino acids truncated Hepatitis C virus genotype 3a VRL-69 NS5B RNA-dependent RNA polymerase activity using polyU or polyC RNA as template by microbeta plate reader analysis; parameters: species or system Hepatitis C virus subtype 3a
[15] = Drug anabolism in human HuH7 cells assessed as compound level at 10 uM after 24 hrs measured per million cells by mass spectrometer analysis; type: ADME, cell-based; details: huh-7, 24 h
[16] = Inhibition of C-terminal His6-tagged and C-terminal 21 amino acids truncated Hepatitis C virus genotype 5a SA13 NS5B RNA-dependent RNA polymerase activity using polyU or polyC RNA as template by microbeta plate reader analysis
[17] = Inhibition of C-terminal His6-tagged and C-terminal 21 amino acids truncated Hepatitis C virus genotype 7a QC69 NS5B RNA-dependent RNA polymerase activity using polyU or polyC RNA as template by microbeta plate reader analysis; parameters: species or system Hepacivirus hominis
[18] = Drug anabolism in human HuH7 cells assessed as triphosphate level at 10 uM after 24 hrs measured per million cells by mass spectrometer analysis; type: ADME, cell-based; details: huh-7, 24 h
[19] = Drug anabolism in human HuH7 cells assessed as diphosphate level at 10 uM after 24 hrs measured per million cells by mass spectrometer analysis; type: ADME, cell-based; details: huh-7, 24 h
[20] = Drug anabolism in human HuH7 cells assessed as monophosphate level at 10 uM after 24 hrs measured per million cells by mass spectrometer analysis; type: ADME, cell-based; details: huh-7, 24 h
Hepatocyte [21] = test: Drug anabolism in human hepatocytes assessed as triphosphate level at 10 uM after 24 hrs measured per million cells by mass spectrometer analysis; type: ADME, cell-based
Hepatocyte [22] = test: Drug anabolism in human hepatocytes assessed as diphosphate level at 10 uM after 24 hrs measured per million cells by mass spectrometer analysis; type: ADME, cell-based
Hepatocyte [23] = test: Drug anabolism in human hepatocytes assessed as monophosphate level at 10 uM after 24 hrs measured per million cells by mass spectrometer analysis; type: ADME, cell-based
Hepatocyte [24] = test: Drug anabolism in rat hepatocytes assessed as triphosphate level at 10 uM after 24 hrs measured per million cells by mass spectrometer analysis; type: ADME, cell-based
Hepatocyte [25] = test: Drug anabolism in rat hepatocytes assessed as diphosphate level at 10 uM after 24 hrs measured per million cells by mass spectrometer analysis; type: ADME, cell-based
Hepatocyte [26] = test: Drug anabolism in rat hepatocytes assessed as monophosphate level at 10 uM after 24 hrs measured per million cells by mass spectrometer analysis; type: ADME, cell-based
[27] = Drug anabolism in dog hepatocytes assessed as triphosphate level at 10 uM after 24 hrs measured per million cells by mass spectrometer analysis; type: ADME, cell-based, Canis lupus familiaris, Hepatocyte
[28] = Drug anabolism in dog hepatocytes assessed as diphosphate level at 10 uM after 24 hrs measured per million cells by mass spectrometer analysis; type: ADME, cell-based, Canis lupus familiaris, Hepatocyte
[29] = Drug anabolism in dog hepatocytes assessed as monophosphate level at 10 uM after 24 hrs measured per million cells by mass spectrometer analysis; type: ADME, cell-based, Canis lupus familiaris, Hepatocyte
[30] = Total clearance in Sprague-Dawley rat at 2 mg/kg, iv and 5 mg/kg, po by WinNonlin non-compartmental analysis; type: ADME, organism-based; details: in vivo
Method in brief: (§1)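 PK study animals were male Sprague–Dawley rats.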

[31] = Volume of distribution at steady state in Sprague-Dawley rat at 2 mg/kg, iv and 5 mg/kg, po by WinNonlin non-compartmental analysis; type: ADME, organism-based; details: in vivo, read-out: Vdss
Method in brief: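 Pharmacokinetics were determined in male Sprague–Dawley rats.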

[32] = Cmax in Sprague-Dawley rat at 5 mg/kg, po by WinNonlin non-compartmental analysis; type: ADME, organism-based; parameters: dose 5 mg/kg, route oral; details: in vivo; method in brief: as §1
[33] = Total clearance in Beagle dog at 2 mg/kg, iv and 5 mg/kg, po by WinNonlin non-compartmental analysis; type: ADME, organism-based, Canis lupus familiaris; details: in vivo
[34] = Volume of distribution at steady state in Beagle dog at 2 mg/kg, iv and 5 mg/kg, po by WinNonlin non-compartmental analysis; type: ADME, organism-based, Canis lupus familiaris; details: in vivo, read-out: Vdss
[35] = Cmax in Beagle dog at 5 mg/kg, po by WinNonlin non-compartmental analysis; type: ADME, organism-based, Canis lupus familiaris; parameters: dose 5 mg/kg, route oral; details: in vivo
[36] = Total clearance in cynomolgus monkey at 2 mg/kg, iv and 5 mg/kg, po by WinNonlin non-compartmental analysis; type: ADME, organism-based, Macaca fascicularis; details: in vivo
[37] = Volume of distribution at steady state in cynomolgus monkey at 2 mg/kg, iv and 5 mg/kg, po by WinNonlin non-compartmental analysis; type: ADME, organism-based, Macaca fascicularis; details: in vivo, read-out: Vdss
[38] = Cmax in cynomolgus monkey at 5 mg/kg, po by WinNonlin non-compartmental analysis; type: ADME, organism-based, Macaca fascicularis; parameters: dose 5 mg/kg, route oral; details: in vivo
[39] = Mitochondrial toxicity in human HepG2 cells assessed as increase in lactate production up to 10 uM measured for 14 days; type: cell-based, Mitochondria; details: hepg2, 336 h
[40] = Mitochondrial toxicity in human HepG2 cells assessed as decrease in mitochondrial DNA content up to 10 uM measured for 14 days; type: cell-based, Mitochondria; details: hepg2, 336 h
[41] = Cytotoxicity in rat liver epithelial cells; type: cell-based, Epithelial cell
[42] = Cytotoxicity in rat kidney fibroblasts; parameters: species or system Fibroblast
[43] = Cytotoxicity in rat heart myoblasts; parameters: species or system Myoblast
[44] = Inhibition of erythroid progenitor proliferation in human bone marrow cells up to 100 uM; type: cell-based; details: bone marrow cell
[45] = Inhibition of myeloid progenitor proliferation in human bone marrow cells up to 100 uM; type: cell-based; details: bone marrow cell
Salmonella typhimurium = test: Genotoxicity in Salmonella typhimurium by Ames test; type: toxicity, organism-based; details: salmonella enterica subsp. enterica serovar typhimurium
Rattus norvegicus = test: Toxicity in rat assessed as animal death up to 400 mg/kg, po administered as single dose; type: organism-based; parameters: dose 400 mg/kg, route oral; details: in vivo
Hepatocyte [46] = test: Drug anabolism in human hepatocytes assessed as compound level at 10 uM after 24 hrs measured per million cells by mass spectrometer analysis; type: ADME, cell-based
Hepatocyte [47] = test: Drug anabolism in rat hepatocytes assessed as compound level at 10 uM after 24 hrs measured per million cells by mass spectrometer analysis; type: ADME, cell-based

For C[C@@]1(O)[C@H](O)[C@@H](CO)O[C@H]1c1ccc2c(N)ncnn12, the EC50 (Hepatitis C virus [1]) was 760 nM, the EC50 (Hepatitis C virus [2]) was 1600 nM and the CC50 [3] was > 100000 nM. For the same molecule, the EC50 (Hepatitis C virus [4]) was 630 nM, the EC50 (Hepatitis C virus [5]) was 410 nM and the EC50 (Hepatitis C virus [6]) was 420 nM. It also gave an EC50 (Hepatitis C virus [7]) of 880 nM, an EC50 (Hepatitis C virus [8]) of 820 nM and an EC50 (Hepatitis C virus [9]) of 1000 nM. The Drug metabolism [10] was 29.7 pmol, the IC50 [11] was 370 nM and the IC50 [12] was 570 nM. For the same molecule, the IC50 [13] was 390 nM, the IC50 [14] was 500 nM and the Drug metabolism [15] was 31.8 pmol. It also gave an IC50 [16] of 480 nM, an IC50 [17] of 810 nM and a Drug metabolism [18] of 9.33 pmol. For the same molecule, the Drug metabolism [19] was 0.53 pmol, the Drug metabolism [20] was 3.36 pmol and the Drug metabolism (Hepatocyte [21]) was 487 pmol. The Drug metabolism (Hepatocyte [22]) was 40.5 pmol, the Drug metabolism (Hepatocyte [23]) was 27.6 pmol and the Drug metabolism (Hepatocyte [24]) was 49.9 pmol. The Drug metabolism (Hepatocyte [25]) was 9.7 pmol, the Drug metabolism (Hepatocyte [26]) was 7.3 pmol and the Drug metabolism [27] was 51.2 pmol. It also gave a Drug metabolism [28] of 8.3 pmol, a Drug metabolism [29] of 7 pmol and a clearance [30] of 18.8 mL/min/kg. For the same molecule, the Vd [31] was 4.19 L/kg, the Cmax [32] was 2380 nM and the clearance [33] was 11.4 mL/min/kg. For the same molecule, the Vd [34] was 5.22 L/kg, the Cmax [35] was 8360 nM and the clearance [36] was 20.5 mL/min/kg. For the same molecule, the Vd [37] was 2.43 L/kg, the Cmax [38] was 820 nM and the Activity [39] was “Non-toxic”. The Activity [40] was “Non-toxic”, the CC50 [41] was 190000 nM and the CC50 [42] was > 250000 nM. The CC50 [43] was > 250000 nM, the Activity [44] was “Non-toxic” and the Activity [45] was “Non-toxic”. The Activity (Salmonella typhimurium) was “Non-toxic”, the Activity (Rattus norvegicus) was “Toxic” and the Drug metabolism (Hepatocyte [46]) was 46.2 pmol. The Drug metabolism (Hepatocyte [47]) was 16.9 pmol.
